# Active and inactive are the calls of the source. The rule behind the calls is not given here.
# Experiments:
# [1] = Antioxidant activity against linoleic acid assessed as inhibition of beta-carotene bleaching at 12 uM after 180 mins; format: functional; parameters: scale not given: the % may be the effect or the level left
# How it was run: (§1)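 Linoleic acid/β-carotene emulsion held at 50 °C for 180 min with antioxidant across a range of concentrations. Bleaching of β-carotene followed as A470. % A470 = (sample A470 at 180 min / at 0 min ×100) minus the same ratio for a no-antioxidant control.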
# [2] = Antioxidant activity assessed as inhibition of AAPH-induced lipid peroxidation in human plasma LDL after 18 hrs by gel electrophoresis; format: functional, cell-free
# How it was run: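 LDL oxidized with 10 mM AAPH for 18 h at 37 °C, with or without antioxidant. Azo initiator used instead of Cu2+ so that metal pro-oxidant effects are avoided. Read-out is anodic migration on agarose gel, with AAPH-oxidized LDL set as 100% migration.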
# [3] = Prooxidant effect on Cu2+-induced pBR322 DNA damage at 0.35 to 45 uM after 1 hr; format: functional
# How it was run: (§2)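 Pro-oxidant test: pBR322 plasmid incubated with 10 μM Cu2+ at 37 °C for 1 h with compound at final 0.35–45 μM. DNA damage judged by agarose gel electrophoresis.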
# [4] = tested on: Radical scavenging activity; assay: Antioxidant activity assessed as DPPH free radical scavenging activity within 10 mins; format: functional
# [5] = Antioxidant activity assessed as protection against AAPH-induced pBR322 plasmid DNA strand open circular form at 5 uM after 4 hrs by agarose electrophoresis; format: functional
# How it was run: (§3)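 pBR 322 plasmid DNA incubated with AAPH (10 mM final) at 37 °C for 4 h, with or without antioxidant (0.35-45 μM final). Samples then run on agarose electrophoresis. Protection was judged from the supercoiled (S) band intensity against a control without AAPH. AAPH converts the DNA to the open circular (O) form.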
# [6] = Antioxidant activity assessed as protection against AAPH-induced pBR322 plasmid DNA strand open circular form at <5 uM after 4 hrs by agarose gel electrophoresis; format: functional; how it was run: as §3
# [7] = Antioxidant activity against linoleic acid assessed as inhibition of beta-carotene bleaching after 180 mins; format: functional; how it was run: as §1
# [8] = Antioxidant activity assessed as protection against AAPH-induced pBR322 plasmid DNA strand open circular form at 11 to 45 uM after 4 hrs by agarose gel electrophoresis; format: functional; how it was run: as §3
# [9] = Prooxidant effect on Cu2+-induced pBR322 DNA damage at 3 to 45 uM after 1 hr; format: functional
# [10] = Prooxidant effect on Cu2+-induced pBR322 DNA damage at 25 to 45 uM after 1 hr; format: functional; conditions: 23 and 45 uM; in the assay text read “23 and 45 uM” for “25 to 45 uM”; how it was run: as §2
# [11] = Antioxidant activity assessed as protection against AAPH-induced pBR322 plasmid DNA strand open circular form at >= 45 uM after 4 hrs by agarose gel electrophoresis; format: functional
# How it was run: (§4)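 pBR322 plasmid DNA incubated with AAPH (final 10 mM) at 37 °C for 4 h, with or without antioxidant at final 0.35–45 μM. Agarose electrophoresis then compares supercoiled and open circular band intensities with a no-AAPH control.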
# [12] = tested on: Radical scavenging activity; assay: Antioxidant activity assessed as DPPH free radical scavenging activity within 1 mins; format: functional
# [13] = Antioxidant activity assessed as protection against AAPH-induced pBR322 plasmid DNA strand open circular form at 0.35 to 45 uM after 4 hrs by agarose gel electrophoresis; format: functional; how it was run: as §4
smiles,measurement,setting,value
COc1cc(C=O)ccc1O [VANILLIN],Activity,[1],< 5%
same,Activity,[2],inactive
same,Activity,[3],inactive
same,IC50,[4],> 100 µM
COc1cc(CN(Cc2ccc(CN(Cc3cc(OC)c(O)c(OC)c3)Cc3cc(OC)c(O)c(OC)c3)cc2)Cc2cc(OC)c(O)c(OC)c2)cc(OC)c1O,Activity,[5],Active
same,Activity,[2],Dose-dependent effect
same,Activity,[6],inactive
same,Activity,[7],Active
same,Activity,[8],Active
same,Activity,[9],Active
O=c1c(O)c(-c2ccc(O)c(O)c2)oc2cc(O)cc(O)c12,Activity,[5],inactive
same,Activity,[6],inactive
same,Activity,[8],Active
same,Activity,[9],Active
COc1cc(CN(Cc2ccc(CN(Cc3ccc(O)c(OC)c3)Cc3ccc(O)c(OC)c3)cc2)Cc2ccc(O)c(OC)c2)ccc1O,Activity,[10],Active
same,Activity,[2],Dose-dependent effect
same,Activity,[7],Active
same,Activity,[11],Active
COc1cc(C=O)cc(OC)c1O [SYRINGALDEHYDE],Activity,[1],12%
same,Activity,[2],inactive
same,Activity,[3],inactive
same,IC50,[4],> 100 µM
Cc1c(C)c2c(c(C)c1O)CCC(C)(C(=O)O)O2 (centres undefined) [TROLOX],IC50,[12],27.6 µM
same,Activity,[13],inactive
same,Activity,[3],Active
COc1cc(CN(Cc2ccc(CN(Cc3cc(I)c(O)c(OC)c3)Cc3cc(I)c(O)c(OC)c3)cc2)Cc2cc(I)c(O)c(OC)c2)cc(I)c1O,Activity,[13],inactive
same,Activity,[2],Dose-dependent effect
same,Activity,[7],Active
NCc1ccc(CN)cc1,Activity,[1],16%
